We go through 27 molecules from ChEMBL document CHEMBL1126581 (J Med Chem, 1993).

The IC50 is the concentration needed to halve the response being measured.

Experiment [1] can be described thus: Selectivity was expressed as the ratio is IC 50 of t-PA / thrombin. The procedure, abridged: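 Ratio of t-PA IC50 to thrombin IC50. Amidolytic assays in 0.1 M Tris-HCl (pH 7.4) at 25 °C: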
Experiment [2] in a line: Selectivity was expressed as the ratio is IC 50 of plasmin / thrombin. The procedure, abridged:
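Ratio of plasmin IC50 to thrombin IC50. Amidolytic assays at 25 °C in 0.1 M Tris-HCl (pH 7.4):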

The target of experiment [3] is Plasminogen (Homo sapiens, UniProt P00747). In words: Inhibitory activity against plasmin.
For experiment [4], the target named is Serine protease 1 (Homo sapiens, UniProt P07477). Description: Inhibitory activity against trypsin. The method, boiled down: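 Trypsin 93 ng/mL hydrolysing Bz-Phe-Val-Arg-pNA 0.125 mg/mL, 0.1 M Tris-HCl pH 7.4, 25 °C. […] Varying peptide concentrations, 5-min preincubation. IC50 is the concentration producing 50% inhibition of activity against a blank control.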

In experiment [5] the target is Coagulation factor X (Bos taurus) (UniProt P00743). Description: Inhibitory activity against factor Xa.
The target in experiment [6] is Prothrombin (Bos taurus) (UniProt P00735). Description: Inhibitory activity against thrombin.

Where a SMILES comes first, the peptide text is derived from it. [ ]: non-standard residue; d: D form. The star is where a group is joined. dHpg = N[C@@H](C(=O)O)c1ccc(O)cc1; dChg = N[C@@H](C(=O)O)C1CCCCC1; dPhg = N[C@@H](C(=O)O)c1ccccc1; Boc = CC(C)(C)OC(=O)*

Chain of Coagulation factor X (Bos taurus) (P00743 whole entry, looked up): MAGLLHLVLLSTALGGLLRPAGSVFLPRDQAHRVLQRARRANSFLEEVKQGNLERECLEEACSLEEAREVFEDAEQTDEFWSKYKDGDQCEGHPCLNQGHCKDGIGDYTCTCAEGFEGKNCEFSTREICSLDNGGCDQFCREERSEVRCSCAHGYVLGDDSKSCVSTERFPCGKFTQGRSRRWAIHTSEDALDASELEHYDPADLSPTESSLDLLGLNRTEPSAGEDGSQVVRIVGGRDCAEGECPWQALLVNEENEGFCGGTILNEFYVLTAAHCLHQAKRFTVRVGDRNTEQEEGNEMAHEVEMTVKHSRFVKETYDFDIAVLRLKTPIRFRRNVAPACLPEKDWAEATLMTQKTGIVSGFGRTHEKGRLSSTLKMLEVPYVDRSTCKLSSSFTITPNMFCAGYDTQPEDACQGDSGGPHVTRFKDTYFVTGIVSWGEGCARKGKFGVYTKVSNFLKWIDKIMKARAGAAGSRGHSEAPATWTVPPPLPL
Chain of Serine protease 1 (P07477 whole entry): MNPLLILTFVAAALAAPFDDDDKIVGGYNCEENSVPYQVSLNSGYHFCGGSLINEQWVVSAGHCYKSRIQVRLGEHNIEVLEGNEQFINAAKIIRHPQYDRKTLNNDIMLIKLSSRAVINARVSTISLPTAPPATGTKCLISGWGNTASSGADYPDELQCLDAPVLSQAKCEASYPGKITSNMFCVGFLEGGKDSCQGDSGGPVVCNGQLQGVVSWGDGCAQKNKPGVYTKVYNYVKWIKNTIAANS
Chain of Plasminogen (P00747 97-580 limits assumed): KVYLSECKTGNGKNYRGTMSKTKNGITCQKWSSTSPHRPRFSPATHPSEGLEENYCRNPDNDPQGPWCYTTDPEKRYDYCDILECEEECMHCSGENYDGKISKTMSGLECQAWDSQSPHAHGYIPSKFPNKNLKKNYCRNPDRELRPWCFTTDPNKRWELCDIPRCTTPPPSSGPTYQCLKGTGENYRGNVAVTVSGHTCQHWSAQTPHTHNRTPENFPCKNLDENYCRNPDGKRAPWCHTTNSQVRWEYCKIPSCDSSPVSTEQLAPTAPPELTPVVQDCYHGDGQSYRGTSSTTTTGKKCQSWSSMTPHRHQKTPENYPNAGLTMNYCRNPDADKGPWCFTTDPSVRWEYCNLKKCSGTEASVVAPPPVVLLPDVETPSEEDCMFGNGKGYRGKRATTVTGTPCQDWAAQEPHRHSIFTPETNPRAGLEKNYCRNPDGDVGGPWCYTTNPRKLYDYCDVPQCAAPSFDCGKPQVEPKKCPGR
Chain of Plasminogen (P00747 581-810 limits assumed): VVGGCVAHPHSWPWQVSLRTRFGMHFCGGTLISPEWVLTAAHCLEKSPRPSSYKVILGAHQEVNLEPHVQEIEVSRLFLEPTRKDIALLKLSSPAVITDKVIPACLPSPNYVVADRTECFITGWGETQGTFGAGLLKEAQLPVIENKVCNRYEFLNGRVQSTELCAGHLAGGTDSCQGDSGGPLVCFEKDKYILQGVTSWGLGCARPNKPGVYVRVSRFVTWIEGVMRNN

For `CC[C@H](C(=O)N1CCC[C@H]1C(=O)NC(C=O)CCCN=C(N)N)c1ccccc1` (some centres not stated), the Selectivity ratio was above 800 in experiment [1] and 160 in experiment [2].
With `NC(N)=NCCC[C@@H](C=O)NC(=O)[C@@H]1CCCN1C(=O)[C@H](N)c1ccccc1` (H-[dPhg]-Pro-Arg-aldehyde), the IC50 was 910 nM in experiment [3], 19 nM in experiment [4], 1600 nM in experiment [5] and 18 nM in experiment [6]. The Selectivity ratio in experiment [1] is 2200; in experiment [2], 50.
Turning to `CC(C)(C)OC(=O)N[C@H](C(=O)N1CCC[C@H]1C(=O)NC(C=O)CCCNC(=N)N)c1cccc2ccccc12` (some centres not stated), the IC50 was found to be 180 nM in experiment [3], 29 nM in experiment [4], 210 nM in experiment [5] and 55 nM in experiment [6].
For `CC(C)(C)OC(=O)N[C@@H](C(=O)N1CCC[C@H]1C(=O)NC(C=O)CCCNC(=N)N)c1cccc2ccccc12` (some centres not stated), in that order: 620 nM, 14 nM, 1400 nM and 23 nM.
As to `N=C(N)NCCC[C@@H](C=O)NC(=O)[C@@H]1CCCN1C(=O)C1CCc2ccccc2N1` (some centres not stated), the IC50 in experiment [3] came to 15000 nM; in experiment [4], 570 nM; in experiment [5], 12000 nM; in experiment [6] it was 3100 nM. Besides, the Selectivity ratio in experiment [1] amounted to 210; in experiment [2], 5.
`CC(C)(C)OC(=O)NC(C(=O)N1CCC[C@H]1C(=O)NC(C=O)CCCN=C(N)N)c1ccc(Cl)c(Cl)c1` (some centres not stated): the Selectivity ratio in experiment [1] is 1100; in experiment [2], 6.
Consider `C[C@H](C(=O)N1CCC[C@H]1C(=O)NC(C=O)CCCNC(=N)N)c1ccccc1` (some centres not stated), for which the IC50 in experiment [3] turned out to be 18000 nM; in experiment [4], 180 nM; in experiment [5], 31000 nM; in experiment [6], 94 nM.
With `C[C@H](C(=O)N1CCC[C@H]1C(=O)NC(C=O)CCCN=C(N)N)c1ccccc1` (some centres not stated), the figures for the Selectivity ratio in experiment [1] and in experiment [2] were above 100 and 190, respectively.
`CC(C)(C)OC(=O)NC(C(=O)N1CCC[C@H]1C(=O)NC(C=O)CCCN=C(N)N)c1cccc(C(F)(F)F)c1` (some centres not stated): the IC50 came out at 130 nM in experiment [3], 19 nM in experiment [4], 1400 nM in experiment [5] and 27 nM in experiment [6]. For the same molecule, the results for the Selectivity ratio in experiment [1] and in experiment [2] were 560 and 5, respectively.
Take `CC(C)(C)OC(=O)N[C@@H](C(=O)N1CCC[C@H]1C(=O)N[C@H](C=O)CCCN=C(N)N)c1ccc(O)cc1` (Boc-[dHpg]-Pro-Arg-aldehyde): the IC50 in experiment [3] was found to be 94 nM; in experiment [4] it was 17 nM; in experiment [5], 200 nM; in experiment [6], 89 nM. Besides, the Selectivity ratio in experiment [1] is 180; in experiment [2], 1.
Regarding `CC(C)(C)OC(=O)N[C@@H](C(=O)N1CCC[C@H]1C(=O)N[C@H](C=O)CCCN=C(N)N)C1CCCCC1` (Boc-[dChg]-Pro-Arg-aldehyde), the IC50 in experiment [3] was 81 nM; in experiment [4], 13 nM; in experiment [5], 81 nM; in experiment [6], 12 nM. Moreover, the Selectivity ratio in experiment [1] turned out to be 190; in experiment [2] it was 7.
As to `CC(C)(C)OC(=O)NC(C(=O)N1CCC[C@H]1C(=O)NC(C=O)CCCNC(=N)N)c1ccc(Cl)c(Cl)c1` (some centres not stated), the IC50 came out at 180 nM in experiment [3], 15 nM in experiment [4], 69 nM in experiment [5] and 28 nM in experiment [6].
Consider `C[C@@H](C(=O)N1CCC[C@H]1C(=O)NC(C=O)CCCN=C(N)N)c1ccccc1` (some centres not stated), for which the IC50 was determined as 41000 nM in experiment [3], 890 nM in experiment [4], 81000 nM in experiment [5] and 5100 nM in experiment [6]. The Selectivity ratio in experiment [2] was 8.
On to `CC[C@H](C(=O)N1CCC[C@H]1C(=O)NC(C=O)CCCNC(=N)N)c1ccccc1` (some centres not stated), for which the IC50 in experiment [3] amounted to 21000 nM; in experiment [4] it was 350 nM; in experiment [5] it was 33000 nM; in experiment [6], 130 nM.
Regarding `N=C(N)NCCC[C@@H](C=O)NC(=O)[C@@H]1CCCN1C(=O)[C@H]1Cc2ccccc2CN1`, the IC50 in experiment [4] was 19 nM; in experiment [5], 4100 nM; in experiment [6], 25 nM.
For the molecule `CO[C@H](C(=O)N1CCC[C@H]1C(=O)NC(C=O)CCCN=C(N)N)c1ccccc1` (some centres not stated), the IC50 in experiment [3] amounted to 15000 nM; in experiment [5], 27000 nM; in experiment [6], 250 nM. Moreover, the values for the Selectivity ratio in experiment [1] and in experiment [2] were 3400 and 60, respectively.
With `CC(C)(C)OC(=O)N[C@@H](C(=O)N1CCC[C@H]1C(=O)N[C@H](C=O)CCCN=C(N)N)c1ccsc1`, the IC50 in experiment [3] amounted to 150 nM; in experiment [4], 13 nM; in experiment [5] it was 190 nM; in experiment [6] it was 73 nM. In addition, the Selectivity ratio in experiment [1] is 180; in experiment [2] it was 2.
Consider `CC(C)(C)OC(=O)N[C@@H](C(=O)N1CCC[C@H]1C(=O)NC(C=O)CCCN=C(N)N)c1cccc2ccccc12` (some centres not stated), for which the values for the Selectivity ratio in experiment [1] and in experiment [2] were 870 and 30, respectively.
Regarding `CN[C@@H](C(=O)N1CCC[C@H]1C(=O)N[C@H](C=O)CCCN=C(N)N)c1ccccc1`, the Selectivity ratio came out at 2300 in experiment [1] and 30 in experiment [2].
Turning to `CN[C@@H](C(=O)N1CCC[C@H]1C(=O)N[C@H](C=O)CCCNC(=N)N)c1ccccc1`, the IC50 in experiment [3] amounted to 490 nM; in experiment [4] it was 18 nM; in experiment [5], 2200 nM; in experiment [6], 18 nM.
For the molecule `CC(C)(C)OC(=O)N[C@H](C(=O)N1CCC[C@H]1C(=O)N[C@H](C=O)CCCN=C(N)N)c1ccc(F)cc1`, the IC50 stood at 770 nM in experiment [3], 24 nM in experiment [4], 6700 nM in experiment [5] and 85 nM in experiment [6]. The Selectivity ratio in experiment [1] came out at 1100; in experiment [2], 9.
As for `CC(C)(C)OC(=O)N[C@@H](C(=O)N1CCC[C@H]1C(=O)N[C@H](C=O)CCCN=C(N)N)c1ccc(F)cc1`, the IC50 worked out at 85 nM in experiment [3], 19 nM in experiment [4], 1600 nM in experiment [5] and 30 nM in experiment [6]. For the same molecule, the figures for the Selectivity ratio in experiment [1] and in experiment [2] were 600 and 4, respectively.
For `CC(C)(C)OC(=O)N[C@H](C(=O)N1CCC[C@H]1C(=O)NC(C=O)CCCN=C(N)N)c1cccc2ccccc12` (some centres not stated), the Selectivity ratio in experiment [2] came to 3.
On to `CC(C)(C)OC(=O)N[C@H](Cc1ccccc1)C(=O)N1CCC[C@H]1C(=O)N[C@H](C=O)CCCN=C(N)N`, for which the IC50 was 190 nM in experiment [3], 14 nM in experiment [4], 1600 nM in experiment [5] and 45 nM in experiment [6]. Besides, the Selectivity ratio in experiment [1] was 20; in experiment [2], 4.
Regarding `CC(C)(C)OC(=O)N[C@@H](C(=O)N1CCC[C@H]1C(=O)N[C@H](C=O)CCCN=C(N)N)c1ccccc1` (Boc-[dPhg]-Pro-Arg-aldehyde), the IC50 is 98 nM in experiment [3], 9.8 nM in experiment [4], 260 nM in experiment [5] and 16 nM in experiment [6]. In addition, the Selectivity ratio worked out at 540 in experiment [1] and 6 in experiment [2].
`N=C(N)NCCC[C@@H](C=O)NC(=O)[C@@H]1CCCN1C(=O)[C@@H]1NCCc2ccccc21`: the IC50 in experiment [3] was found to be 1500 nM; in experiment [4], 23 nM; in experiment [6], 19 nM.
Turning to `CC(C)(C)OC(=O)N[C@@H](C(=O)N1CCC[C@H]1C(=O)NC(C=O)CCCN=C(N)N)c1ccc2ccccc2c1` (some centres not stated), the IC50 in experiment [3] came to 55 nM; in experiment [4], 9 nM; in experiment [5], 50 nM; in experiment [6], 18 nM. Also, the values for the Selectivity ratio in experiment [1] and in experiment [2] were 670 and 3, respectively.
